Assay outcomes: PubChem BioAssay, several laboratories
Rows were chosen to be rich in hits. Some 2.1% of all compounds tested hit in one or more screens of this group.
pCIP destab: lowers stability of the mouse p/CIP coactivator protein. Q05BA5. F442A p/CIP-EGFP cells, EGFP fluorescence, 16 h. decrease of EGFP signal, % at 10 µM. hit rate 0.01% among 290,000;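 active = EGFP signal decrease of at least 30% at 10 µM or well 3 SD below plate mean, unless failing retest; inactive = the rest, including hits failing retest or dose response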
RanGTP-Impb inh: disruptors of Ran-importin-beta complex formation – biochemical, FRET, CFP-Ran, YFP-importin-beta, homogeneous, primary screen; cell-free CFP-Ran/YFP-importin-beta FRET ratio; inhibition, % (no concentration beside the values); hit rate 1.1% among 300,000;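 active = more than half of the replicate wells show a fall in the fluorescence ratio signal beyond about 16%, limit read from the data, passing the limit was not always enough; inconclusive = exactly half of the replicate wells pass the set limit; inactive = fewer than half of replicates pass the limit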;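 also: 0% = DMSO wells and 100% = Ran loaded with GDP instead of GTP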
Runt-SMMHC FRET: inhibitors of human RUNX1 Runt domain binding to CBFb-SMMHC. Cerulean-Runt/Venus-CBFb-SMMHC FRET ratio 530/480, 1 h. hit rate 0.74% among 220,000. inhibition, % at 20 µM. AID 1434;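 active = mean inhibition across duplicate retests at 20 µM reaching about 50%, limit read from the data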;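 also: 0% = DMSO wells and 100% = wells with excess untagged CBFb-SMMHC; inhibitors lower the FRET ratio by blocking Runt binding to CBFb-SMMHC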
Target sequence (Q01196 whole entry, looked up, the tested form may be a part): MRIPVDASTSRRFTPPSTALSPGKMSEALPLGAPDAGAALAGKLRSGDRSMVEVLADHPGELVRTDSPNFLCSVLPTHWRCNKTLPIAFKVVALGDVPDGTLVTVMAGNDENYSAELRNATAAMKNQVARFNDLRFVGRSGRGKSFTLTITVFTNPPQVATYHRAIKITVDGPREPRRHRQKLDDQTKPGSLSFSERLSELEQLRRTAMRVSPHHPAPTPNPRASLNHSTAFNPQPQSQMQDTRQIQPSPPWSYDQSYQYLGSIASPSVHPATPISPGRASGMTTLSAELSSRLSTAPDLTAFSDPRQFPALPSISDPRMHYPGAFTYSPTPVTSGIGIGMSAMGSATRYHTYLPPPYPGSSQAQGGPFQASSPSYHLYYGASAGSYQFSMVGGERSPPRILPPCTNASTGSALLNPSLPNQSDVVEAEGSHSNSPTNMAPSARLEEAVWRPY
Target sequence (Q13951 whole entry, looked up, the tested form may be a part): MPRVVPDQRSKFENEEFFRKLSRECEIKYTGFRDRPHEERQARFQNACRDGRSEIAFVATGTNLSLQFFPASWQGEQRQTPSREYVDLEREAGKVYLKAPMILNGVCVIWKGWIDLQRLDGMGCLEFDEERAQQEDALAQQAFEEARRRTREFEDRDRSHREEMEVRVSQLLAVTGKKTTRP
Hck-Nef inh: human Hck-Nef kinase inhibition | P08631 | Recombinant Hck-YEEI plus Nef, Z-Lyte FRET kinase assay | inhibition, % at 20 µM | hit rate 0.68% among 220,000 | AID 463187;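 active = Hck-Nef kinase inhibition above about 50%, limit read from the data; inactive = inhibition below that limit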;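 also: 0% = DMSO with Hck plus Nef and 100% = Hck alone without Nef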
Runt-CBFb FRET: Runt domain-CBFb interaction inhibition | Q01196+Q13951 | Cerulean-Runt/Venus-CBFb FRET ratio 530/480, 1 h | inhibition, % at 20 µM | hit rate 0.46% among 220,000 | AID 1496;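 active = inhibition over about 50% at 20 µM in the single-dose screen, limit read from the data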;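 also: 0% = DMSO wells and 100% = excess unlabeled CBFb competitor control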
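Measured by: fluorescence energy transfer, 422 nm excitation, 530/480 nm emission; Assay system: Cerulean-Runt domain; Medium: Tris pH 7.5 buffer with BSA; Measure: loss of energy transfer signal; Controls: 5 µM unlabeled CBFb as full-inhibition high control; Incubation: protein complex preformed 1 h, compound exposure 1 h, room temperature, dark.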
Pemphigus Ab inh: human desmoglein-3 autoantibody binding inhibition | DSG3-coupled beads, scFv-anti-DSG3-GFP binding, flow cytometry; active compounds read low | P32926 | hit rate 0.48% among 310,000 | AID 588358 | binding (percent of control), % at 10 µM;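 active = binding more than 3 SD below its plate's average and above zero; inconclusive = below that plate limit but binding exactly zero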;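 also: hits lower antibody fragment binding to DSG3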
YIC FRET counter: counter-screen: alters YIC FRET probe signal | hit rate 40% among 1,000 | Purified YIC probe, intramolecular FRET ratio YFP/CFP | shares compounds with RanGTP-Impb inh | IC50, µM;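 active = fitted half-maximal inhibitory concentration no more than tenfold above the top dose tested; inconclusive = flat fit with 30 to 70% activity, or poor fit; inactive = half-maximal concentration beyond tenfold above the top dose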
Numbers without * were called inactive; ? = inconclusive; / = no result shown.

SMILES	pCIP destab	RanGTP-Impb inh	Runt-SMMHC FRET	Hck-Nef inh	Runt-CBFb FRET	Pemphigus Ab inh	YIC FRET counter
Cc1ccc(S(=O)(=O)Nc2ccccc2C(=O)N2CCCCC2C)c(C)c1NS(C)(=O)=O (configuration not stated)	-8.2	-2.9	/	/	/	/	/
CCN1C(=O)/C(=C2\Sc3ccccc3N2CC)OC1=S	5.7	20.6*	11.5	6.7	-6.1	88.7	36.3*
Nc1ccc2cc3[nH]c4cc(N)ccc4c3nc2c1	/	/	/	/	/	47.0	/
CCN(C(=O)COC(=O)c1cccs1)c1c(N)n(Cc2ccccc2)c(=O)[nH]c1=O	/	4.4	/	/	/	94.0	/
Cc1ccc(COC(=O)NCc2cccnc2)cc1	-8.6	?	/	/	/	103.3	/
Cc1ccc(C2=CC(c3ccccc3)n3ncnc3N2)c(C)c1 (configuration not stated)	/	18.6*	/	/	/	101.1	>50
CN(C(=O)c1cncc(Br)c1)C1C2CC3CC(C2)CC1C3 (configuration not stated)	-4.4	4.2	/	/	/	101.2	/
Cc1c(C(=O)OC(C)C)sc(NC(=O)c2cnccn2)c1C(=O)OC(C)C	/	/	/	/	/	92.3	/
COc1ccc(C(=O)N(CC2CCCO2)C(C(=O)NC2CCCC2)c2ccc(Cl)cc2)cc1OC (configuration not stated)	2.1	2.1	3.4	1.3	-2.6	96.0	/
COC(=O)c1ccc2c(=O)n(CCN3CCOCC3)c(SCC(=O)C(C)(C)C)nc2c1	-7.3	18.8*	-3.3	0.5	-0.2	95.2	>50
Cc1ccc(C2C=C(c3ccccc3OC(F)F)Nc3ncnn32)cc1 (configuration not stated)	3.7	6.1	61.6	-11.7	-46.8	108.7	/
Clc1cccc(-c2ccc(C=Nc3ccc(N4CCOCC4)cc3)o2)c1Cl	-4.4	23.2*	-1.5	31.0	7.0	115.4	>50
Cn1nnnc1SCC(=O)Nc1nn(-c2ccccc2)nc1C(N)=O	10.5	17.5*	-2.9	15.2	1.4	121.6	>50
Oc1c(C=Nc2ccccc2)sc(=S)n1Cc1ccccc1	-23.0	39.0*	45.7	15.7	11.5	114.5	43.7*
CC(=O)c1ccc(NC(=O)C(=O)c2cn(CC(=O)N3CCCCC3)c3ccccc23)cc1	0.8	3.7	-4.2	0.9	-0.5	108.1	/
COc1ccc(C(CNC(=O)c2ccc(OC)c(S(=O)(=O)N3CCCC3)c2)N2CCCC2)cc1 (configuration not stated)	/	/	/	/	/	423.6	/
O=C(NNC(=O)c1cccc2ccccc12)c1ccc2c(c1)OCO2	-4.3	-0.7	3.7	-14.9	-1.0	109.7	/
O=C1CCCN2N=C(SCC(=O)N3N=C(c4ccc(Br)cc4)CC3c3ccc(F)cc3)SC2=N1 (configuration not stated)	-23.6	20.0*	-2.5	20.9	-0.2	101.6	>50
Cn1c(=O)oc2cc(S(=O)(=O)NCCC(=O)N3CCN(c4ccccc4)CC3)ccc21	0.5	-1.0	/	/	/	103.4	/
CCOC(=O)c1cccc(NC(=O)Cn2nc(C)n3cccc3c2=O)c1	-3.3	3.7	/	/	/	101.7	/
CC1CCCCN1C(=O)Cn1c(=O)oc2cc(S(=O)(=O)N3CCCC3)ccc21 (configuration not stated)	-2.5	16.6*	/	/	/	98.8	>50
O=[N+]([O-])c1cc2c(cc1Br)-c1ccccc1C2	/	/	/	/	/	105.6	/
O=C(NC1CC2CCCC(C1)N2Cc1ccc(F)cc1)c1ccc(F)cc1 (configuration not stated)	6.2	4.8	/	/	/	120.0	/
COC(=O)C1=C(C)NC(C)=C(C(=O)OC)C1C(=O)OC(C)C(=O)c1ccccc1 (configuration not stated)	16.8	21.5*	-1.9	-5.1	0.7	104.7	>50
O=C(Cc1ccccc1)NCC(=O)N1CCC1	-4.6	4.8	/	/	/	111.8	/
SMILES	pCIP destab	RanGTP-Impb inh	Runt-SMMHC FRET	Hck-Nef inh	Runt-CBFb FRET	Pemphigus Ab inh	YIC FRET counter
Nc1c(C(=O)NC2CCCC2)c2nc3ccccc3nc2n1/N=C/c1ccco1	1.1	26.4*	25.3	11.7	20.8	/	9.48*
CC(O)CNc1nc2ccccc2n1CC(=O)NC12CC3CC(CC(C3)C1)C2 (configuration not stated)	7.6	22.1*	0.6	25.6	-2.8	108.6	>50
Cc1cccc(OC(=O)c2ccc3c(=O)n4c(nc3c2)CCC4)c1	/	/	/	/	/	96.1	/
Cc1cc2c(c(=O)n1CC1CCCO1)C(c1ccco1)C(C#N)=C(N)O2 (configuration not stated)	-3.1	22.7*	38.6	-0.7	111.9*	94.9	14.1*
Oc1cccc(Nc2c3ccccc3nc3ccccc23)c1	-19.4	50.4*	/	/	/	93.6	>50
Cc1cc(-n2ccnc2)n2c(nc3ccccc32)c1C#N	3.1	2.8	47.5	6.1	36.7	87.3	/
Cc1ccc2cc(C#N)c(NCCNC(=O)C3CC3)nc2c1C	-20.8	16.4*	102.6*	7.0	28.7	126.1	46.9*
Cc1c2ccccc2nc2c(F)c(N(C)C)c(F)c(F)c12	11.3	-5.0	-43.8	-1.9	-6.3	123.3	/
COc1ccc(C(=O)N/N=C/c2c(CO)cnc(C)c2O)cc1	-8.9	21.7*	88.4*	-8.5	3.5	96.1	1.52*
CC(Cc1ccccc1)NC(=O)CCNNC(=O)c1ccncc1 (configuration not stated)	/	/	/	/	/	97.2	/
Cc1ccc(C)c(OCC(O)CN2CCC(Cc3ccccc3)CC2)c1 (configuration not stated)	0.3	-0.5	/	/	/	/	/
CCNc1nnc(CSc2nc3ccccc3s2)s1	-8.4	18.4*	3.0	10.1	0.0	/	>50
CCOC(=O)Cn1cnc2c(cnn2-c2ccccc2)c1=O	3.2	1.7	/	/	/	100.1	/
COC(=O)c1c(NC(NC(=O)c2ccccc2)(C(F)(F)F)C(F)(F)F)sc2c1CCN(C)C2	-6.4	47.8*	61.6	-8.4	14.2	104.4	39.6*
CC(C)CN(C(=O)COC(=O)CSc1ccccc1)c1c(N)n(Cc2ccccc2)c(=O)[nH]c1=O	/	-0.8	/	/	/	96.2	/
Cc1cnc(C(=O)Nc2ccc(S(=O)(=O)N(C(C)C)C(C)C)cc2)cn1	-10.0	19.7*	/	/	/	110.3	>50
CNC(=S)Nc1cc(OC)c(NC(=O)c2ccco2)cc1OC	-14.2	2.2	-2.3	25.4	2.3	96.8	/
C=CCN1C(=O)/C(=C2/Sc3ccccc3N2CC)SC1=S	-6.2	16.6*	/	/	/	95.8	>50
CC(C)c1c(C(=O)N/N=C/c2ccc(OCc3ccc(F)cc3)cc2)nnn1-c1nonc1N	7.4	-1.2	/	/	/	94.0	/
Cc1ccccc1CN1CCN(S(=O)(=O)c2ccc(F)cc2)CC1	-3.0	-0.1	-1.2	7.4	-1.4	98.0	/
COc1ccc(C(=O)COC(=O)CN2C(=O)c3ccccc3C2=O)c(OC)c1	4.9	0.8	/	/	/	105.2	/
Cc1ccc(C)c(OCc2cc(C(=O)NC(c3ccccn3)C(F)(F)F)no2)c1 (configuration not stated)	-14.3	2.7	/	/	/	100.8	/
